Rows were chosen to be rich in hits. Some 1.6% of all compounds tested hit in one or more screens of this group.
RAD54 branch: blocks human RAD54 Holliday junction branch migration | Q92698 | FAM/BHQ fluorescence | inhibition, % at 10.4 µM | hit rate 0.14% among 360,000 | AID 602329;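 active = mean normalized replicate activity at least 40 and at least half of replicates scoring 40 or more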;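 also: 0% = median of neutral control wells and 100% = median of positive control wells; inhibitors cause a drop in the FAM fluorescence signal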
Target sequence (Q92698 whole entry, looked up): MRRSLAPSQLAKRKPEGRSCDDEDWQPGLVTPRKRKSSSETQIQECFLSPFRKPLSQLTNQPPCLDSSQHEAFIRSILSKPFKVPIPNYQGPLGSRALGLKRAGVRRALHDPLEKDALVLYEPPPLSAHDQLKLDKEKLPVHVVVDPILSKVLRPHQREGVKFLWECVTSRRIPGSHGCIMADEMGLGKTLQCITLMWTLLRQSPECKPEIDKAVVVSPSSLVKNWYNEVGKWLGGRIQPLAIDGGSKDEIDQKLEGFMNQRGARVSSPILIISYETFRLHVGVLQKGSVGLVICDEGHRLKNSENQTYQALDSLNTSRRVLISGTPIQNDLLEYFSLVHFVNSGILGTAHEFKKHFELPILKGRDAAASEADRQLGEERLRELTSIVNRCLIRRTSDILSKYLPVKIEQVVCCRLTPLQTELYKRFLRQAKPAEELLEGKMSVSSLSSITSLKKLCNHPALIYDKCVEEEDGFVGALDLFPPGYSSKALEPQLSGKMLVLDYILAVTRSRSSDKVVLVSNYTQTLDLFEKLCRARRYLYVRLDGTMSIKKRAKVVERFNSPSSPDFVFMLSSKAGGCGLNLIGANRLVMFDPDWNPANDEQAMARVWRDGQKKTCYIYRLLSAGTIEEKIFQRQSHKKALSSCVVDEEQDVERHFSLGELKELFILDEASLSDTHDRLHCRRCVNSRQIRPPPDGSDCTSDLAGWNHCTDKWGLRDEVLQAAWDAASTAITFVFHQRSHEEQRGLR
SR-BI HDL uptake: inhibitors of mouse SR-BI mediated HDL lipid uptake. Q61009. ldlA[mSR-BI] CHO cells, DiI-HDL uptake fluorescence, 3 h. hit rate 0.96% among 320,000. inhibition, % at 12.5 µM;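 active = mean replicate inhibition of at least 70% and a set share of replicates each scoring 70 or more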;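 also: 0% = median of neutral control wells and 100% = median of positive control wells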
PvdQ acylase: blocks Pseudomonas aeruginosa PvdQ acylase activity. hit rate 0.063% among 340,000. inhibition, % at 10 µM. purified PvdQ acylase, fluorescence plate reader; in the data active = inhibition above about 30%, passing the limit was not always enough;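 also: 0% = vehicle neutral wells and 100% = reference inhibitor wells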
dFosB act: enhances mouse delta FosB homodimer DNA binding; activation, % at 25 µM; purified delta FosB, TAMRA-CDK5 oligo fluorescence polarization; percent of positive-control signal above neutral wells; P13346; hit rate 0.99% among 340,000; AID 493131;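 active = mean activation above about 17%, with every replicate also reaching it, limit read from the data, passing the limit was not always enough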
S100A4 inh HTS: inhibitors of human S100A4 binding to myosin IIA peptide; inhibition, % at 10.7 µM; S100A4/TAMRA-MyoIIA peptide fluorescence polarization; hit rate 0.14% among 360,000; AID 652163; P26447;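 active = mean inhibition of at least 70% across replicates, with every replicate also reaching that level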
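Assay system: human S100A4 monomer with TAMRA-labelled myosin IIA peptide / Buffer or medium: Calcium-containing HEPES buffer, pH 7.2 / Reagent: TAMRA-labelled myosin IIA heavy-chain peptide probe, 5 nM / Compound: one dose per compound / Timing: polarization read 5 min after assay mix addition, stable 5–60 min / Benchmarks: neutral control DMSO, positive control TFP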
SR-BI DiI-HDL act: SR-BI HDL lipid transfer activation; CHO ldlA[mSR-BI] cells, DiI-HDL uptake fluorescence, 3 h; 100 = double the neutral-control signal; activation, % at 12.5 µM; hit rate 0.096% among 320,000; AID 504775;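 active = mean replicate activation of at least 60% and every replicate at or above 60%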;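 also: 0% = median plate neutral-control signal and 100% = twice that signal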
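material = CHO ldlA[mSR-BI] cells | medium = Ham's F12 with 0.5% BSA, HEPES 25 mM, pH 7.4 | reagent = fluorescent DiI-HDL, 10 µg/mL final | compound dosing = single-point compound dose | incubation = 3 h, 37 °C | measured by = bottom-read fluorescence, 550/595 nm | measure = HDL uptake via cellular fluorescence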
Active calls of the source: *; ? = inconclusive; . = no result given.

SMILES | RAD54 branch | SR-BI HDL uptake | PvdQ acylase | dFosB act | S100A4 inh HTS | SR-BI DiI-HDL act
COc1cc(C(=O)Nc2ccncc2)cc(OC)c1OC | 7.6 | 0.3 | -16.9 | -4.7 | 10.8 | -0.3
COc1cccc(NC(=O)N[C@H]2C=C[C@H](CC(=O)NCc3ccncn3)O[C@@H]2CO)c1 | 0.7 | . | . | . | 7.7 | .
Cc1noc(C)c1NC(=O)N(C)C[C@@H]1OCCCC[C@H](C)Oc2ccc(NC(=O)Nc3ccc(F)cc3)cc2C(=O)N([C@@H](C)CO)C[C@@H]1C | -0.1 | . | . | . | 2.7 | .
O=C(C1CCC1)N1CCN(c2ccc(Cl)cc2)CC1 | 12.3 | 11.0 | 35.9* | 0.9 | -0.1 | -11.0
O=C(Nc1nc(-c2ccc(Cl)cc2)cs1)c1cccnc1 | -1.6 | 37.9 | -18.5 | ? | . | -37.9
CCCCOc1ccc(C(=O)Nc2ccc3c(c2)C(=O)NC3=O)cc1 | -11.6 | . | 7.1 | 6.2 | 1.7 | .
CCOC(=O)/C(=N\Nc1ccc(Cl)cc1)c1csc(Nc2ccccc2)n1 | -0.8 | 109.5* | -3.8 | -10.9 | . | -109.5
COCC(=O)Nc1ccc2c(c1)C(=O)N(C)C[C@H](OC)[C@@H](C)CN(Cc1ccncc1)[C@@H](C)CO2 | 12.0 | . | . | . | 2.1 | .
c1ccc(Nc2nc(-c3cccs3)cs2)nc1 | 1.5 | -8.0 | 4.2 | 6.6 | . | 8.0
COc1ccc(C(=O)Nc2cccc(-c3ccc4nncn4n3)c2)cc1 | . | . | -12.4 | -29.3 | -3.8 | .
COCCCNC(=O)c1ccc(Cn2c(=O)c3ccccc3n(Cc3ccccc3C)c2=O)cc1 | -0.3 | 10.2 | -10.3 | -1.4 | . | -10.2
CCOC(=O)c1sc2nc(N3CCOCC3)c3c(c2c1N)CCCC3 | -0.5 | 73.9* | -32.3 | 0.4 | . | -73.9
COc1ccccc1/C=C/C(=O)Nc1cccc(S(=O)(=O)N2CCOCC2)c1 | -8.1 | 84.9* | -16.8 | -24.8 | -7.1 | -84.9
C[C@@H]1CN([C@@H](C)CO)C(=O)c2cccc(NC(=O)Nc3ccc(F)cc3)c2O[C@H]1CN(C)Cc1ccc(Oc2ccccc2)cc1 | -0.2 | . | . | . | 4.5 | .
COc1ccc(Nc2c([N+](=O)[O-])ccc3c2=NC2(CCCCC2)N=3)cc1 | 2.2 | 86.5* | -6.0 | -8.5 | -4.6 | -86.5
Cc1ccc(/C=C2\SC(=S)N(CCC(=O)NNC(=O)c3ccccc3O)C2=O)cc1 | -9.3 | -10.8 | -2.6 | 65.8* | 5.7 | 10.8
CO[C@@H]1CN(C)C(=O)c2cc(NC(=O)c3cc(C)on3)ccc2OC[C@H](C)N(C(C)=O)C[C@H]1C | -0.9 | . | . | . | -4.2 | .
Cc1nnc(NC(=O)CSc2nnc(CCNC(=O)c3ccccc3F)n2C)s1 | -1.1 | 6.4 | -0.4 | -6.4 | -7.7 | -6.4
CCOc1ccccc1/C=N/NC(=O)c1cc(C(C)C)[nH]n1 | 2.8 | 72.5* | -13.2 | -8.9 | -6.0 | -72.5
CCOc1cc(Br)cc(/C=N/NC(=O)c2cccnc2)c1O | 2.8 | 80.3* | -4.1 | -6.0 | -1.3 | -80.3
COc1ccc(OC)c(/C=C/C(=O)Nc2ccc3c(c2)CCC3)c1 | 3.5 | ? | 8.0 | -3.7 | 0.9 | -70.5
CO[C@H]1CN(C)C(=O)c2ccc(NC(=O)NC(C)C)cc2OC[C@H](C)N(CC2CC2)C[C@H]1C | . | . | . | . | 0.3 | .
COc1ccc(CN(C)C[C@H]2Oc3ccc(NS(=O)(=O)c4cccs4)cc3CC(=O)N([C@H](C)CO)C[C@@H]2C)cc1 | . | . | . | . | 5.3 | .
O=C(COc1cccc(Cl)c1)Nc1nc(-c2ccc(S(=O)(=O)N3CCOCC3)cc2)cs1 | -5.6 | 87.5* | -21.4 | -4.1 | . | -87.5
O=C(N/N=C/c1cccc([N+](=O)[O-])c1)c1cc(-c2ccccc2)nc2ccccc12 | 4.8 | 80.2* | -4.6 | ? | 8.0 | -80.2
CO[C@@H]1CN(C)C(=O)c2ccc(NC(=O)Nc3cccc(F)c3)cc2OC[C@H](C)N(C(C)=O)C[C@@H]1C | 3.7 | . | . | . | -7.8 | .
O=C(N/N=C/c1cc(Br)ccc1O)c1ccccc1Cl | -1.4 | 84.2* | -3.9 | -2.7 | . | -84.2
O=C(N=Nc1c(O)[nH]c2ccccc12)c1cc(-c2ccc(F)cc2)n[nH]1 | . | -10.9 | -10.5 | 62.8* | 6.8 | 10.9
